Experimental findings from ChEMBL document CHEMBL2010663, “Iodine-catalyzed condensation of isatin with indoles: a facile synthesis of di(indolyl)indolin-2-ones and evaluation of their cytotoxicity” (Bioorg Med Chem Lett, 2012) are described below.

The subject of one assay is A549. Description: Cytotoxicity against human A549 cells after 48 hrs by MTT assay. Format: functional, cell-based. Particulars: A549, 48 h. Summed up:
(§1)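 Cells seeded at 10,000 cells/100 μl in medium with 10% serum and left 24 h in a humid 5% CO2 chamber to adhere. Compounds were then added at a range of concentrations for 48 h. MTT (5 mg/mL stock in PBS, 10 μl per well) was added for 2 h.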

For the next assay, the system named is MRC5. Description: Cytotoxicity against human MRC5 cells after 48 hrs by MTT assay. The format is cell-based. To be noted: MRC5, 48 h. Summed up:
as §1
For orientation: Tetrazolium dyes change colour on reduction, which living cells bring about.

Another assay deals with MDA-MB-231. Description: Cytotoxicity against human MDA-MB-231 cells after 48 hrs by MTT assay. Format: functional, cell-based. Particulars: MDA-MB-231, 48 h. An outline of the steps:
as §1

Another assay has as its system SK-N-SH. Nature of the assay: Cytotoxicity against human SK-N-SH cells after 48 hrs by MTT assay. The format is functional, cell-based. An outline of the steps: as §1

`O=C1Nc2ccccc2C1(c1c[nH]c2ccc(Cl)cc12)c1c[nH]c2ccc(Cl)cc12`: the IC50 – broadly, the point on the concentration scale where inhibition reaches its midpoint – with A549 is over 100 µM; in the assay on MRC5, over 100 µM; with MDA-MB-231, 10 µM; in the assay on SK-N-SH, 1.31 µM.

Consider `O=C1Nc2ccccc2C1(c1c[nH]c2ccc([N+](=O)[O-])cc12)c1c[nH]c2ccc([N+](=O)[O-])cc12`, for which the IC50 with A549 is 7.9 µM; with MRC5 it was over 100 µM; in the assay with MDA-MB-231 it was 9.98 µM; in the assay with SK-N-SH, 0.99 µM.

`Cc1[nH]c2ccc([N+](=O)[O-])cc2c1C1(c2c(C)[nH]c3ccc([N+](=O)[O-])cc23)C(=O)Nc2ccccc21`: the IC50 in the assay with A549 was 0.89 µM; in the assay on MRC5 it was over 100 µM; in the assay with MDA-MB-231 it was 99.4 µM; in the assay with SK-N-SH, 0.94 µM.

On to `N#Cc1ccc2[nH]cc(C3(c4c[nH]c5ccc(C#N)cc45)C(=O)Nc4ccccc43)c2c1`, for which the half-inhibitory concentration (IC50) in the assay with A549 was 0.97 µM; in the assay on MRC5, over 100 µM; in the assay with MDA-MB-231 it was 99.1 µM; with SK-N-SH, 0.94 µM.

With `COC(=O)c1ccc2[nH]cc(C3(c4c[nH]c5ccc(C(=O)OC)cc45)C(=O)Nc4ccccc43)c2c1`, the IC50 with A549 is 0.75 µM; with MRC5, over 100 µM; with MDA-MB-231, over 100 µM; in the assay with SK-N-SH, 0.98 µM.

On to `O=C1Nc2ccccc2C1(c1c(-c2ccccc2)[nH]c2ccccc12)c1c(-c2ccccc2)[nH]c2ccccc12`, for which the IC50 in the assay on A549 was 8.91 µM; with MRC5, over 100 µM; in the assay with MDA-MB-231 it was over 100 µM; in the assay with SK-N-SH, 9.6 µM.

With `Cc1[nH]c2ccc([N+](=O)[O-])cc2c1C1(c2c(C)[nH]c3ccc([N+](=O)[O-])cc23)C(=O)Nc2ccc(Cl)cc21`, the IC50 in the assay on A549 is 69.4 µM; in the assay with MRC5 it was over 100 µM; in the assay with MDA-MB-231 it was 10.1 µM; with SK-N-SH, 1.23 µM.

For `O=C1Nc2ccc(Cl)cc2C1(c1c(-c2ccccc2)[nH]c2ccccc12)c1c(-c2ccccc2)[nH]c2ccccc12`, the IC50 in the assay on A549, in the assay on MRC5, in the assay with MDA-MB-231 and with SK-N-SH was over 100 µM in each case.

In the case of `COC(=O)c1ccc2[nH]cc(C3(c4c[nH]c5ccc(C(=O)OC)cc45)C(=O)Nc4ccc(Cl)cc43)c2c1`, the IC50 in the assay on A549 is 71.5 µM; with MRC5, over 100 µM; in the assay with MDA-MB-231, 10 µM; in the assay on SK-N-SH, 9.9 µM.

Regarding `O=C1Nc2ccc(Cl)cc2C1(c1c[nH]c2ccc(Br)cc12)c1c[nH]c2ccc(Br)cc12`, the IC50 in the assay with A549 was over 100 µM; in the assay on MRC5, over 100 µM; with MDA-MB-231 it was over 100 µM; in the assay on SK-N-SH it was 1.04 µM.

Consider `O=C1Nc2ccccc2C1(c1c[nH]c2ccc(Br)cc12)c1c[nH]c2ccc(Br)cc12`, for which the IC50 was 0.96 µM with A549, over 100 µM with MRC5, 9.95 µM with MDA-MB-231 and 0.93 µM in the assay with SK-N-SH.

Take `O=C1Nc2ccccc2C1(c1c[nH]c2ccccc12)c1c[nH]c2ccccc12`: the concentration for half-maximal inhibition (IC50) was 1.23 µM with A549, over 100 µM in the assay on MRC5, over 100 µM in the assay on MDA-MB-231 and 0.9 µM in the assay with SK-N-SH.

Regarding `Cc1[nH]c2ccccc2c1C1(c2c(C)[nH]c3ccccc23)C(=O)Nc2ccccc21`, the IC50 in the assay on A549 is 0.92 µM; with MRC5 it was over 100 µM; with MDA-MB-231, over 100 µM; in the assay with SK-N-SH, 0.98 µM.

Turning to `Cn1cc(C2(c3cn(C)c4ccccc34)C(=O)Nc3ccccc32)c2ccccc21`, the IC50 in the assay with A549 was over 100 µM; in the assay on MRC5, over 100 µM; in the assay on MDA-MB-231, over 100 µM; in the assay with SK-N-SH it was 1.32 µM.

As to `COc1cccc2c1C(=O)c1c(O)c3c(c(O)c1C2=O)C[C@@](O)(C(=O)CO)C[C@@H]3O[C@H]1C[C@H](N)[C@H](O)[C@H](C)O1` [DOXORUBICIN], the IC50 in the assay with A549 came out at 15.1 µM; with MRC5, 14.8 µM; in the assay with MDA-MB-231, 8.14 µM; in the assay on SK-N-SH, 0.97 µM.

For `c1ccc2[nH]ccc2c1` [INDOLE], the IC50 was over 100 µM with A549, 15.6 µM in the assay with MRC5, over 100 µM in the assay on MDA-MB-231 and 1.78 µM in the assay on SK-N-SH.

`O=C1Nc2ccccc2C1=O` [ISATIN]: the half-maximal inhibitory concentration (IC50) with A549 is 13.5 µM; in the assay on MRC5, over 100 µM; in the assay with MDA-MB-231, over 100 µM; in the assay with SK-N-SH, 9.84 µM.
